Calls of active or inactive are those of the source. The rule behind the calls is not given here.

Holding throughout (type): cell-based
Data set [1] addresses Potassium voltage-gated channel subfamily KQT member 2 (Rattus norvegicus) (UniProt O88943). Nature of the data set: Activity at rat KCNQ2 expressed in CHOK1 cells assessed as ratio of amplitude of outward current in presence of test compound to amplitude of outward current in absence of test compound at 10 uM at -10 mV by whole cell patch clamp assay. The gist of the method:
(§1)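 CHO-K1 cells expressing the channel, whole-cell voltage clamp, compound at 10 μM. Read-out is the outward current ratio I/I0 with and without compound, taken at −10 mV. I/I0 > 1 counts as activation and < 1 as inhibition. More than four cells per compound.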
A general note: The patch-clamp technique gives a direct electrical read-out from membranes.

Data set [2] addresses T1, Potassium voltage-gated channel subfamily KQT member 5 (Homo sapiens, UniProt Q9NR82). Nature of the data set: Activity at human KCNQ5 expressed in CHOK1 cells assessed as ratio of amplitude of outward current in presence of test compound to amplitude of outward current in absence of test compound at 10 uM at -10 mV by whole cell patch clamp assay. The gist of the method:
as §1

Data set [3] concerns the target Potassium voltage-gated channel subfamily KQT member 2 (Rattus norvegicus) (UniProt O88943). In words: Activity at rat homomeric KCNQ2 expressed in CHOK1 cells assessed as effect on current amplitude up to 30 uM at -10 mV by whole cell patch clamp assay. The gist of the method: (§2)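 CHO-K1 cells expressing homomeric KCNQ2, recorded by whole-cell voltage clamp. Holding potential −80 mV with step depolarizations; current amplitude at −10 mV compared before and after compound across 1–30 μM, reported as percent change in current.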

The target of data set [4] is Potassium voltage-gated channel subfamily KQT member 2 (Rattus norvegicus, UniProt O88943). Nature of the data set: Activation of rat homomeric KCNQ2 expressed in CHOK1 cells increase in current amplitude at 30 uM at -10 mV by whole cell patch clamp assay relative to control. A digest of the protocol:
as §2

Data set [5] addresses T2, Potassium voltage-gated channel subfamily KQT member 3 (Rattus norvegicus) (UniProt O88944).
T2 sequence (whole entry): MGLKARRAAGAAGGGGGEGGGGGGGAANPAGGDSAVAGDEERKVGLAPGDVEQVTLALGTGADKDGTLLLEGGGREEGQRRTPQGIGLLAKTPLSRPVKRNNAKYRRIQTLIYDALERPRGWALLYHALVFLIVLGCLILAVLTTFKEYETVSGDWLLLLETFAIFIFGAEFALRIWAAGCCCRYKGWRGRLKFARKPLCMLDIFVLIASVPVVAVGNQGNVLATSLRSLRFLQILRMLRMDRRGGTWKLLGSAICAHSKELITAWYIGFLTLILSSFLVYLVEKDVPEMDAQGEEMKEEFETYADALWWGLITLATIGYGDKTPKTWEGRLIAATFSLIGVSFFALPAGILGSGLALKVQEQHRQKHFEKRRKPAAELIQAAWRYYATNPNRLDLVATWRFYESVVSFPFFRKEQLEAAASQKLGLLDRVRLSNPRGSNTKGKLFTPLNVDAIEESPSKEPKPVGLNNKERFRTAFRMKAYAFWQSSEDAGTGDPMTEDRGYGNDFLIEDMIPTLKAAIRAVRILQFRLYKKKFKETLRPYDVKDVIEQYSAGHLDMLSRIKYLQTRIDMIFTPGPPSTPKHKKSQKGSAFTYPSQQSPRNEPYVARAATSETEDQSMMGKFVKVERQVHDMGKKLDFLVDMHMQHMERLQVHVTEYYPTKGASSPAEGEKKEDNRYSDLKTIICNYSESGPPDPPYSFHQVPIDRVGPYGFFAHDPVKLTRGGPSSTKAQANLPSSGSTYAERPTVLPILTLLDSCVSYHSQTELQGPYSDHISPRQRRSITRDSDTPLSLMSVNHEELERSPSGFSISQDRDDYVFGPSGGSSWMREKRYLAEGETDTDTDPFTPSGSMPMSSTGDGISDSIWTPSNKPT
In words: Activity at rat KCNQ3 expressed in CHOK1 cells assessed as ratio of amplitude of outward current in presence of test compound to amplitude of outward current in absence of test compound at 10 uM at -10 mV by whole cell patch clamp assay. The gist of the method: (§3)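 CHO-K1 cells individually transfected with a single KCNQ subtype; whole-cell voltage clamp. Held at −80 mV, stepped from −90 to +60 mV in 10 mV increments (1500 ms), then to −120 mV for 500 ms. Outward current at −10 or +60 mV measured before (I0) and after (I) 10 μM compound; I/I0 >1 counts as activation. More than four cells per compound.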

Data set [6] deals with Potassium voltage-gated channel subfamily KQT member 2 (Rattus norvegicus) (UniProt O88943). Nature of the data set: Activity at rat KCNQ2 expressed in CHOK1 cells assessed as ratio of amplitude of outward current in presence of test compound to amplitude of outward current in absence of test compound at 10 uM at +60 mV by whole cell patch clamp assay. The gist of the method: as §3
Chain of Potassium voltage-gated channel subfamily KQT member 2 (Rattus norvegicus) (O88943 whole entry): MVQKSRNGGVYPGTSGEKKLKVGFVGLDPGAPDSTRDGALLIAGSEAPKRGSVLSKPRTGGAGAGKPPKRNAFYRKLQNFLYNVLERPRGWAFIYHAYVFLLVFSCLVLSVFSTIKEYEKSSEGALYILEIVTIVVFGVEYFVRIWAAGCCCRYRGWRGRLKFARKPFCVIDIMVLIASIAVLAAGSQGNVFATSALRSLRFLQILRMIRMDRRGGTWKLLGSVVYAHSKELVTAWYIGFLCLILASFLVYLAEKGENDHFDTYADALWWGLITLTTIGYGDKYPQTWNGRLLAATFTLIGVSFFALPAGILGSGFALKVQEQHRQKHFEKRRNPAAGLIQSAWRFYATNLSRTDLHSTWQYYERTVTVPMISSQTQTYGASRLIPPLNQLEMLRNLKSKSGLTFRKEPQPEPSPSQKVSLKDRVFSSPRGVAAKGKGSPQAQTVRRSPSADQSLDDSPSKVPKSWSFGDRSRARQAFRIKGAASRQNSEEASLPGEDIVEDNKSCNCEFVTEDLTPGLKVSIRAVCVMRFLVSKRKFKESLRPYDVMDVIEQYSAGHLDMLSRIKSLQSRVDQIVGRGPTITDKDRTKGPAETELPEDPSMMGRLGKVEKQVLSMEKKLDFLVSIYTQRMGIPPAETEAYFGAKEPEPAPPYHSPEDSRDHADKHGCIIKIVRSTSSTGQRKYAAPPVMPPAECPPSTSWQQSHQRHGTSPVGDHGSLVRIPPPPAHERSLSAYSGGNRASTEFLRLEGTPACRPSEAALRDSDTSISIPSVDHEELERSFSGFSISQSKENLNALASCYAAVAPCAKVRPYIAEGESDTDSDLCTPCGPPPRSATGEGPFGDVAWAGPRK

The target of data set [7] is T2, Potassium voltage-gated channel subfamily KQT member 3 (Rattus norvegicus). Nature of the data set: Activity at rat KCNQ3 expressed in CHOK1 cells assessed as ratio of amplitude of outward current in presence of test compound to amplitude of outward current in absence of test compound at 10 uM at +60 mV by whole cell patch clamp assay. A digest of the protocol:
as §3

Data set [8] has as its target T3, Potassium voltage-gated channel subfamily KQT member 4 (Homo sapiens) (UniProt P56696).
T3 sequence (whole entry): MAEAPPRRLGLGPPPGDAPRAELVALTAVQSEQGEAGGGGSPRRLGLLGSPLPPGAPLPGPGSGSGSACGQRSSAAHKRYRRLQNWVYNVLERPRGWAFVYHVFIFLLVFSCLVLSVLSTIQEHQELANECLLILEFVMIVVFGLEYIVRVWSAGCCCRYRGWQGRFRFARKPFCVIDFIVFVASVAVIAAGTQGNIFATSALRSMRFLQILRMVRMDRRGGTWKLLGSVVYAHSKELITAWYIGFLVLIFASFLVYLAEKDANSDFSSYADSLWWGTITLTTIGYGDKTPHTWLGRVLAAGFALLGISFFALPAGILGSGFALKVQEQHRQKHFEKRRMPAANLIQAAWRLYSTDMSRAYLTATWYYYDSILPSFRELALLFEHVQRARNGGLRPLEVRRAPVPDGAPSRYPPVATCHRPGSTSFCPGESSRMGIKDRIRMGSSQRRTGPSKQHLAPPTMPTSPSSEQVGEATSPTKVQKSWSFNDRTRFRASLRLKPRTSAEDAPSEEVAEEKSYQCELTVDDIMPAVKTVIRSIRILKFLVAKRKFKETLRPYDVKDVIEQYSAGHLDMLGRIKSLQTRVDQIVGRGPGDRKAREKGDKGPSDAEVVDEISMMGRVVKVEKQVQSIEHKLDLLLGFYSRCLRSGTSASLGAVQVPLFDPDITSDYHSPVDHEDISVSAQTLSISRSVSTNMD
In words: Activity at human KCNQ4 expressed in CHOK1 cells assessed as ratio of amplitude of outward current in presence of test compound to amplitude of outward current in absence of test compound at 10 uM at +60 mV by whole cell patch clamp assay. A digest of the protocol: as §3

Data set [9] deals with T1, Potassium voltage-gated channel subfamily KQT member 5. In words: Activity at human KCNQ5 expressed in CHOK1 cells assessed as ratio of amplitude of outward current in presence of test compound to amplitude of outward current in absence of test compound at 10 uM at +60 mV by whole cell patch clamp assay. The gist of the method:
as §3

The target in data set [10] is Potassium voltage-gated channel subfamily KQT member 2 (Rattus norvegicus) (UniProt O88943). Nature of the data set: Effect on voltage-dependent activation of rat KCNQ2 expressed in CHOK1 cells assessed as negative shift in current activation curve at 10 uM by whole cell patch clamp assay.

T1 sequence (Q9NR82 whole entry): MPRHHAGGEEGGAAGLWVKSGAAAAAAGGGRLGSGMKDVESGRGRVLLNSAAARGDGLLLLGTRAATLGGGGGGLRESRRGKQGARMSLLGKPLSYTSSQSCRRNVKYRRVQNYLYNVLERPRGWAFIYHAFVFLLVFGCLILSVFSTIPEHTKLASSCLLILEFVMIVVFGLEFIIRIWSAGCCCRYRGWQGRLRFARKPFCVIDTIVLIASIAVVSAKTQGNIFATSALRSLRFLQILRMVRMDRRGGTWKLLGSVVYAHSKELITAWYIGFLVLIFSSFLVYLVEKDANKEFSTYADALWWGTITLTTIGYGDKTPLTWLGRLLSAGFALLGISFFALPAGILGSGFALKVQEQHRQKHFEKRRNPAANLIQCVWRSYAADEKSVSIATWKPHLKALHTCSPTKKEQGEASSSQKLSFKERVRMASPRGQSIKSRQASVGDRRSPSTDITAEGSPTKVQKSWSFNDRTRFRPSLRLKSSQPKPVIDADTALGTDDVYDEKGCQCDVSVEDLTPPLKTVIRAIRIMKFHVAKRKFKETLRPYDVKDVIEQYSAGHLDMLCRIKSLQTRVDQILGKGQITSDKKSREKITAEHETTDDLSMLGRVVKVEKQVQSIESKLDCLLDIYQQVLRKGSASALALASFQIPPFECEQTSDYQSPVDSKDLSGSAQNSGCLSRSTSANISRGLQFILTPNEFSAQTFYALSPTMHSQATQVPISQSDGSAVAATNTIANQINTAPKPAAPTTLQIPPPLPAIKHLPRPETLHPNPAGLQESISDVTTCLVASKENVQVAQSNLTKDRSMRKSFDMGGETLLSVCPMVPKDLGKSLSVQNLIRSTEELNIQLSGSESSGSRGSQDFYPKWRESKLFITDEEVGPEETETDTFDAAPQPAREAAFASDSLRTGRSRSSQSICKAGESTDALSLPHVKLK
Chain of Potassium voltage-gated channel subfamily KQT member 2 (O88943 whole entry): as the sequence (O88943 whole entry) above

In the case of `C#CCN(Cc1ccc(F)cc1)c1ccc(NC(=O)OCC)c(NC(=O)OCC)c1`, the Ratio in data set [1] was determined as 0.94; in data set [2], 3.2; in [5], 1.6; in data set [6], 0.8; in data set [7] it was 1.7; in [8], 6.6. In addition, the Ratio in data set [9] turned out to be 4.8. Further, the result in [3] and in data set [10] was inactive. For the same molecule, in data set [4], the Activity was found to be 2%.

The values are drawn from ChEMBL document CHEMBL4382285, “Discovery of Novel Retigabine Derivatives as Potent KCNQ4 and KCNQ5 Channel Agonists with Improved Specificity” (ACS Med Chem Lett, 2019).
